For data set [1], the system named is SU-DHL-1. Briefly: Toxicity against human SU-DHL1 cells assessed as cell death over 100 nM after 3 days by luminescence-based CellTiter-Glo assay. Particulars: su-dhl-1, 72 h.
Data set [2] deals with T1, ALK tyrosine kinase receptor (Homo sapiens, UniProt Q9UM73). Briefly: Binding affinity to wild-type human partial length ALK (I1088 to E1409 residues) expressed in mammalian expression system by KINOMEscan assay.
The test system of data set [3] is NCI-H2228. In words: Growth inhibition of human NCI-H2228 cells after 3 days by luminescence-based CellTiter-Glo assay. In kind it is functional, cell-based. The note with it: for pIC50: NCI-H2228, 72 h.
Data set [4] deals with SU-DHL-1. Briefly: Growth inhibition of human SU-DHL1 cells after 3 days by luminescence-based CellTiter-Glo assay. In kind it is functional, cell-based.
Data set [5] has as its target T2, Protein cereblon/ALK tyrosine kinase receptor/Nucleophosmin (Homo sapiens) (UniProt Q9UM73+P06748+Q96SW2). In words: Induction of CRL4/CRBN ubiquitin ligase-mediated NPM-ALK fusion protein degradation in human SU-DHL1 cells pretreated at 100 nM for 2 hrs followed by compound washout and measured after 8 hrs by Western blot analysis. The format is cell-based. In short, it runs like this: (§1)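 Washout in SU-DHL-1 cells: DMSO or 100 nM compound for 2 h, then a PBS wash and incubation in fresh medium for the indicated times. Lysates were immunoblotted for NPM-ALK, p-ALK Y1507 and p-STAT3 Y705, with GAPDH as the reference.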

Data set [6] addresses T2, Protein cereblon/ALK tyrosine kinase receptor/Nucleophosmin (Homo sapiens). In words: Induction of CRL4/CRBN ubiquitin ligase-mediated NPM-ALK fusion protein degradation in human SU-DHL1 cells pretreated with MLN4924 for 2 hrs followed by compound addition at 100 nM and measured after 6 hrs by Western blot analysis. The format is cell-based.
Data set [7] has the same target. In words: Induction of CRL4/CRBN ubiquitin ligase-mediated NPM-ALK fusion protein degradation in human SU-DHL1 cells assessed as reduction in NPM-ALK fusion protein levels at 100 nM after 16 hrs by Western blot analysis. In kind it is cell-based. Set-up: scale not given: the % may be the effect or the level left. In short, it runs like this:
(§2)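 SU-DHL-1 or NCI-H2228 cells, grown in RPMI-1640 with 10% FBS at 37 °C under 5% CO₂, were exposed to DMSO or serial dilutions of compound (up to 100 nM) for 16 h. Cells were lysed in Laemmli buffer and run on SDS-PAGE/PVDF immunoblots probed for ALK, p-ALK Y1507, STAT3, p-STAT3 Y705 and GAPDH. Band levels were normalized to GAPDH. DC50 was taken from a variable-slope fit, triplicate independent experiments, mean ± SEM.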

The target of data set [8] is T3, Protein cereblon/ALK tyrosine kinase receptor/Echinoderm microtubule-associated protein-like 4 (Homo sapiens) (UniProt Q9UM73+Q9HC35+Q96SW2). In words: Induction of CRL4/CRBN ubiquitin ligase-mediated EML4-ALK fusion protein degradation in human NCI-H2228 cells assessed as reduction in STAT3 phosphorylation at Y705 residue after 16 hrs by Western blot analysis. In kind it is cell-based. In short, it runs like this: as §2

The target of data set [9] is T2, Protein cereblon/ALK tyrosine kinase receptor/Nucleophosmin (Homo sapiens). In words: Induction of CRL4/CRBN ubiquitin ligase-mediated NPM-ALK fusion protein degradation in human SU-DHL1 cells pretreated with pomalidomide for 2 hrs followed by compound addition at 100 nM and measured after 6 hrs by Western blot analysis. In kind it is cell-based.
Data set [10] has as its target T3, Protein cereblon/ALK tyrosine kinase receptor/Echinoderm microtubule-associated protein-like 4 (Homo sapiens). In words: Induction of CRL4/CRBN ubiquitin ligase-mediated EML4-ALK fusion protein degradation assessed as inhibition of ALK autophosphorylation at Y1507 residue in human NCI-H2228 cells at 60 nM after 8 to 24 hrs by Western blot analysis. In kind it is cell-based. In short, it runs like this: (§3)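 Time course by immunoblot. SU-DHL-1 (30 nM) or NCI-H2228 (60 nM) cells in RPMI-1640 with 10% FBS were held at a fixed degrader concentration and harvested over time up to 24 h. Lysates in Laemmli buffer were blotted for ALK fusion protein, p-ALK Y1507 and p-STAT3 Y705, with GAPDH as the loading reference.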

The target is the same in data set [11]. Briefly: Induction of CRL4/CRBN ubiquitin ligase-mediated EML4-ALK fusion protein degradation in human NCI-H2228 cells assessed as reduction in STAT3 phosphorylation at Y705 residue at 60 nM after 8 to 24 hrs by Western blot analysis. The format is cell-based. The gist of the method: as §3
Data set [12] deals with T1, ALK tyrosine kinase receptor. Briefly: Inhibition of ALK autophosphorylation at Y1507 residue in human SU-DHL1 cells at 100 nM after 16 hrs by Western blot analysis. In kind it is cell-based. The gist of the method: as §2
In data set [13] the target is T2, Protein cereblon/ALK tyrosine kinase receptor/Nucleophosmin (Homo sapiens). Briefly: Induction of CRL4/CRBN ubiquitin ligase-mediated NPM-ALK fusion protein degradation in human SU-DHL1 cells assessed as reduction in STAT3 phosphorylation at Y705 residue pretreated at 100 nM for 2 hrs followed by compound washout and measured after 8 hrs by Western blot analysis. The format is cell-based. In short, it runs like this: as §1

Data set [14] has as its target T1, ALK tyrosine kinase receptor. Briefly: Inhibition of ALK autophosphorylation at Y1507 residue in human SU-DHL1 cells pretreated with MLN4924 for 2 hrs followed by compound addition at 100 nM and measured after 6 hrs by Western blot analysis. In kind it is cell-based.
Data set [15] addresses T2, Protein cereblon/ALK tyrosine kinase receptor/Nucleophosmin (Homo sapiens). In words: Induction of CRL4/CRBN ubiquitin ligase-mediated NPM-ALK fusion protein degradation in human SU-DHL1 cells assessed as inhibition of ALK autophosphorylation at Y1507 residue pretreated at 100 nM for 2 hrs followed by compound washout and measured after 8 hrs by Western blot analysis. In kind it is cell-based. In short, it runs like this:
as §1

Data set [16] addresses T3, Protein cereblon/ALK tyrosine kinase receptor/Echinoderm microtubule-associated protein-like 4 (Homo sapiens). In words: Induction of CRL4/CRBN ubiquitin ligase-mediated EML4-ALK fusion protein degradation in human NCI-H2228 cells assessed as reduction in EML4-ALK fusion protein levels at 60 nM after 8 to 24 hrs hrs by Western blot analysis. The format is cell-based. The gist of the method: as §3

Data set [17] deals with T1, ALK tyrosine kinase receptor. In words: Inhibition of ALK in human SU-DHL1 cells assessed as reduction in STAT3 phosphorylation at Y705 residue at 100 nM after 16 hrs by Western blot analysis. The format is cell-based. In short, it runs like this: as §2
For data set [18] the target is unchanged. In words: Inhibition of ALK autophosphorylation at Y1507 residue in human NCI-H2228 cells after 16 hrs by Western blot analysis. In kind it is cell-based. The gist of the method: as §2
For data set [19] the target is unchanged. Briefly: Inhibition of ALK autophosphorylation at Y1507 residue in human SU-DHL1 cells pretreated with pomalidomide for 2 hrs followed by compound addition at 100 nM and measured after 6 hrs by Western blot analysis. The format is cell-based.
In data set [20] the target is T2, Protein cereblon/ALK tyrosine kinase receptor/Nucleophosmin (Homo sapiens). In words: Induction of CRL4/CRBN ubiquitin ligase-mediated NPM-ALK fusion protein degradation in human SU-DHL1 cells pretreated with ceritinib for 2 hrs followed by compound addition at 100 nM and measured after 6 hrs by Western blot analysis. The format is cell-based.
Data set [21] concerns the target T1, ALK tyrosine kinase receptor. In words: Inhibition of ALK autophosphorylation at Y1507 residue in human SU-DHL1 cells after 16 hrs by Western blot analysis. In kind it is cell-based. The gist of the method:
as §2

For data set [22] the target is unchanged. Briefly: Inhibition of ALK autophosphorylation at Y1507 residue in human SU-DHL1 cells pretreated with MG-132 for 2 hrs followed by compound addition at 100 nM and measured after 6 hrs by Western blot analysis. In kind it is cell-based.
Data set [23] has as its target T2, Protein cereblon/ALK tyrosine kinase receptor/Nucleophosmin (Homo sapiens). Briefly: Induction of CRL4/CRBN ubiquitin ligase-mediated NPM-ALK fusion protein degradation in human SU-DHL1 cells pretreated with MG-132 for 2 hrs followed by compound addition at 100 nM and measured after 6 hrs by Western blot analysis. The format is cell-based.
For data set [24], the system named is Mus musculus. Briefly: Toxicity in Swiss Albino mouse assessed as drug tolerability at 50 mg/kg, ip. In kind it is organism-based. Particulars: in vivo. In short, it runs like this:
(§4)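 Male Swiss Albino mice received a single 50 mg/kg intraperitoneal dose, with clinical signs monitored. Plasma was sampled at 30 min, 1, 2, 4, 8 and 12 h post dose. Values are the average of 3 animals ± SD.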

The nature of data set [25]: Plasma concentration in Swiss Albino mouse at 50 mg/kg, ip after 2 hrs. The format is ADME, organism-based. The gist of the method: as §4
Data set [26] in a line: Plasma concentration in Swiss Albino mouse at 50 mg/kg, ip after 12 hrs. The format is ADME, organism-based. In short, it runs like this:
as §4

Structures are written as SMILES. pIC50, pKd: −log10 of the molar value. Activity calls are given as the source filed them. The rule behind the calls is not given here.

From ChEMBL document CHEMBL4152197, “Proteolysis Targeting Chimeras (PROTACs) of Anaplastic Lymphoma Kinase (ALK)” (Eur J Med Chem, 2018) come the findings set out here.

In the case of `Cc1cc(Nc2ncc(Cl)c(Nc3ccccc3S(=O)(=O)C(C)C)n2)c(OC(C)C)cc1C1CCNCC1` [CERITINIB], the Activity result in data set [1] is “Toxic”.

Turning to `Cc1cc(Nc2ncc(Cl)c(Nc3ccccc3S(=O)(=O)C(C)C)n2)c(OC(C)C)cc1C1CCN(CC(=O)NCCOCCOCCOCCOCCOCCNc2cccc3c2C(=O)N(C2CCC(=O)N(C)C2=O)C3=O)CC1` (configuration not stated), the pKd in [2] is 7.27. Moreover, the “growth inhibition (GI)” value in data set [3] and in [4] was “inactive” each time.

Regarding `Cc1cc(Nc2ncc(Cl)c(Nc3ccccc3S(=O)(=O)C(C)C)n2)c(OC(C)C)cc1C1CCN(CC(=O)NCCOCCOCCOCCOCCOCCNc2cccc3c2C(=O)N(C2CCC(=O)NC2=O)C3=O)CC1` (configuration not stated), the outcome in data set [5], in [6], in data set [9], in data set [13], in data set [15] and in [23] was inactive. The Activity in data set [7] is over 90%; in data set [8] it was “Dose-dependent effect”; in data set [1], “Toxic”. Besides, the result in data set [10], in data set [11], in data set [16] and in data set [20] was Active. For the same compound, the inhibition in [12] was over 90%; in data set [17] it was over 90%; in data set [18], “Dose-dependent effect”; in [21], “Dose-dependent effect”. Moreover, the inhibition result in [14], in [19] and in data set [22] was “Active” throughout. This compound showed a pIC50 in data set [3] of 7.34.

`Cc1cc(Nc2ncc(Cl)c(Nc3ccccc3S(=O)(=O)C(C)C)n2)c(OC(C)C)cc1C1CCN(CC(=O)NCCNc2cccc3c2C(=O)N(C2CCC(=O)NC2=O)C3=O)CC1` (configuration not stated): the result in data set [5], in data set [6], in [9], in [13], in data set [15] and in data set [23] was inactive. The Activity in data set [7] was over 90%; in data set [8], “Dose-dependent effect”; in data set [24] it was “Non-Toxic”; in data set [1], “Toxic”. Further, the outcome in data set [10], in data set [11], in data set [16] and in data set [20] was Active. For the same compound, the inhibition was over 90% in data set [12], over 90% in data set [17], “Dose-dependent effect” in [18] and “Dose-dependent effect” in data set [21]. Further, the inhibition entry in data set [14], in data set [19] and in data set [22] was “Active” in each case. Moreover, the concentration at 2 h in data set [25] was found to be 3000 nM. This compound also gave a pIC50 in [3] of 7.48. Further, the concentration at 12 h in data set [26] is 340 nM.

In turn, `Cc1cc(Nc2ncc(Cl)c(Nc3ccccc3S(=O)(=O)C(C)C)n2)c(OC(C)C)cc1C1CCN(CC(=O)NCCNc2cccc3c2C(=O)N(C2CCC(=O)N(C)C2=O)C3=O)CC1` (configuration not stated) showed a pKd in data set [2] of 7.11. Also, the “growth inhibition (GI)” value in data set [3] and in data set [4] was “inactive” each time.
